For the assay, the target named is Asyn fibrils (Homo sapiens, UniProt P37840). The assay is described as follows: Radioligand competition binding on Asyn fibrils with [3H]1. Summed up: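 Recombinant human Asyn fibrils at 150 nM incubated with 2 nM [3H]1 and test compound (1–1000 nM) in 30 mM Tris-HCl pH 7.4 with 0.1% BSA for 2 h at 37 °C. Bound ligand separated by vacuum filtration through 1.0 μm glass fiber filters, washed three times with cold buffer, and counted by scintillation after overnight incubation. Triplicates. EC50 from sigmoidal fit; Ki = EC50/(1+[radioligand]/Kd).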
On the technique in general: In a radioligand displacement assay an active substance lowers the binding of a labelled ligand.

Experimental findings from publication PMC6736640 (ACS chemical neuroscience, 2018) are described below.

Consider `COc1ccc(/C=C/c2cc(-c3nccs3)on2)cc1` [compound 1, (E)-3-(4-methoxystyryl)-5-(thiazol-2-yl)isoxazole], for which the Kd came to 47 nM.

For orientation: Kd means the concentration at which binding is half-saturated.
